The values that follow come from ChEMBL document CHEMBL1159005, “Inhibitory effects of flavonoids on Moloney murine leukemia virus reverse transcriptase activity” (J Nat Prod, 1992).

Assay [1] relates to Moloney murine leukemia virus. Put plainly: Inhibition of Moloney murine leukemia virus reverse transcriptase using (riboadenylic acid)n(deoxythymidylic acid)12-18 as template primer by liquid scintillation counting. In outline: (§1)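 30 μl mix of 50 mM Tris-HCl pH 8.3, 75 mM KCl, 10 mM DTT, 3 mM MgCl₂, 3 μg nuclease-free BSA, 0.5 μg template-primer, 2 mM dTTP or dGTP with 0.5 μCi matching [³H]-dNTP, and 5 units MMLV RT. Incubated 37° for 30 min, stopped with EDTA. Duplicate aliquots spotted on DE-81 paper, washed, and counted by liquid scintillation.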

Assay [2] relates to Moloney murine leukemia virus. Put plainly: Inhibition of Moloney murine leukemia virus reverse transcriptase using (ribocytidylic acid)n(deoxyguanylic acid)12-18 as template primer by liquid scintillation counting. In short, it runs like this:
as §1

Assay [3] can be described thus: Selectivity for Moloney murine leukemia virus reverse transcriptase over Escherichia coli DNA polymerase 1.

A value given as a limit tells only on which side of the number the result lay.

Turning to `Oc1cc(O)c2c(c1)O[C@H](c1ccc(O)c(O)c1)[C@@H](O)C2`, the ID50 was 2.75 µM in assay [1] and 2.86 µM in assay [2].

In the case of `O=c1cc(-c2ccccc2)oc2cc(O)ccc12`, the ID50 in assay [1] and in assay [2] was above 420 µM each time.

For the compound `O=c1c(O)c(-c2ccc(O)c(O)c2)oc2cc(O)ccc12`, the ID50 in assay [1] was determined as 0.28 µM; in assay [2] it was 0.24 µM.

For the compound `O=c1c(O)c(-c2ccc(O)cc2O)oc2cc(O)cc(O)c12`, the ID50 in assay [1] was 1.03 µM; in assay [2], 1.01 µM. Besides, in assay [3], the fold change (FC) was found to be 10.

For `O=c1c(O)c(-c2ccccc2)oc2ccccc12`, the ID50 in assay [1] and in assay [2] was above 420 µM each time.

Take `C[C@@H]1O[C@@H](OC[C@H]2O[C@@H](Oc3c(-c4ccc(O)c(O)c4)oc4cc(O)cc(O)c4c3=O)[C@H](O)[C@@H](O)[C@@H]2O)[C@H](O)[C@H](O)[C@H]1O`: the ID50 was 7.27 µM in assay [1] and 7.33 µM in assay [2].

Regarding `O=c1c(O)c(-c2ccc(O)c(O)c2)oc2cc(O)cc(O)c12`, the ID50 in assay [1] was 0.2 µM; in assay [2], 0.17 µM. The fold change (FC) in assay [3] is 10.

For the compound `O=c1c(O)c(-c2ccc(O)cc2)oc2cc(O)cc(O)c12`, the ID50 in assay [1] came out at 1.22 µM; in assay [2] it was 1.29 µM. Also, the fold change (FC) in assay [3] came to 10.

As for `O=C1CC(c2ccccc2)Oc2ccccc21` (stereo not drawn), the ID50 in assay [1] and in assay [2] was above 446 µM throughout.

As for `C[C@H]1O[C@@H](Oc2c(-c3cc(O)c(O)c(O)c3)oc3cc(O)cc(O)c3c2=O)[C@@H](O)[C@@H](O)[C@@H]1O`, the ID50 in assay [1] turned out to be 10.1 µM; in assay [2], 9.69 µM.

For the compound `COc1ccc([C@@H]2CC(=O)c3c(O)cc(O)cc3O2)cc1O`, the ID50 in assay [1] amounted to 20.9 µM; in assay [2] it was 22.1 µM.

Consider `O=c1c(O)c(-c2cc(O)c(O)c(O)c2)oc2cc(O)cc(O)c12`, for which the results for the ID50 in assay [1] and in assay [2] were 0.25 µM and 0.28 µM, respectively. For the same compound, the fold change (FC) in assay [3] stood at 10.

As for `O=C1c2c(O)cc(O)cc2OC(c2ccc(O)c(O)c2)C1O` (racemic), the ID50 is 2.43 µM in assay [1] and 2.46 µM in assay [2]. Further, the fold change (FC) in assay [3] amounted to 10.

`Oc1cc(O)c2c(c1)O[C@H](c1ccc(O)c(O)c1)[C@H](O)C2`: the ID50 in assay [1] was 2.58 µM; in assay [2], 2.65 µM.
